# CaV13 FRET inh: Disruptors of the CACNA1D IQ motif to Ca2+-dependent inactivation inhibitor domain association, primary screening, Förster resonance energy transfer in intact living …; HEK cells, CFP/YFP FRET ICDI-IQ, plate reader, 10 min; percent FRET-ratio fall versus neutral wells; inhibition, % at 12.3 µM; 0.098% of 340,000 active;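 active means mean replicate inhibition of at least 30% and at least 1% of replicates passing that level; inconclusive means only one of the two criteria is met; inactive means neither criterion is met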;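 further: 0% = median of the neutral control wells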
# XiGFP reactiv: activators of inactive X chromosome reactivation, primary screen, imaging, XiGFP fibroblasts, GFP high-content imaging, set 2; XiGFP mouse fibroblasts, % GFP-positive cells imaging, 3 d; cells co-treated with 5-aza-dC sensitizer; scaled so ellipticine positive control = 100%; activation, % at 7.58 µM; 0.055% of 360,000 active; AID 743238, 2013;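 active means mean normalized replicate activation at least 10% and every replicate at or above 10%; inconclusive means only one of the two criteria met; inactive means mean below 10% and not all replicates reach 10%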;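 further: 0% = median of on-plate neutral control wells and 100% = ellipticine 6 µM median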
#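 System: 68-5-11 XiGFP fibroblast line; Timing: 3 days compound exposure; Compound dosing: one concentration, pinned; Benchmarks: positive control ellipticine, 6 µM final; Buffer or medium: DMEM containing 5-aza-dC.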
# FN deposit inh: inhibitors of fibronectin matrix deposition, primary screen, AH1F cells, Alexa488-fibronectin fluorescence, plate reader | AH1F fibroblasts, overnight | AID 743247, 2014 | 0.086% of 350,000 active | inhibition, % at 12.6 µM;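 active means mean inhibition across replicates of 30% or more, regardless of how many single replicates reach that level; inconclusive means mean under 30% yet at least half of replicates reach 30%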;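 further: positive control wells lacked labelled fibronectin entirely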
#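 Schedule: 1 h cell adhesion before compound, then overnight fibronectin incubation; test system: AH1F fibroblast monolayer depositing Alexa488-labelled fibronectin into matrix; quantity: 10000 AH1F cells per well; probe or stimulus: fluorescent fibronectin at 24 nM final; signal: fluorescence, ex 485 nm, em 525 nm; evaluation: percent inhibition as loss of matrix-bound fibronectin fluorescence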
# DENV2 CPE rescue: inhibitors of DENV2 cytopathic effect, primary screen, cell-based, plate reader, single concentration; DENV2-infected cells, cytopathic effect rescue; CPE inhibition, % at 9.99 µM; 1.7% of 350,000 active; AID 651640, 2012; in the data active means CPE inhibition above about 20%, passing the limit was not always enough; inconclusive means no clear call, values can overlap the other calls; tested in BHK-21 cells;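 further: 0% = median of neutral control wells and 100% = median of positive control wells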
# CASP6 VEID inh: human caspase-6 inhibitors, primary screen, biochemical, VEID-R110 fluorescence, single point, set 2; P55212; purified caspase-6, Z-VEID-R110 cleavage fluorescence; inhibition, % at 12.5 µM; 0.53% of 350,000 active;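 active means mean inhibition across replicates at least about 35%, with every replicate also reaching that limit, limit read from the data; inconclusive means only one of the two criteria met; inactive means neither criterion met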;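 further: 0% = median of neutral control wells and 100% = no fluorescence left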
# Target sequence (P55212 24-179 limits assumed): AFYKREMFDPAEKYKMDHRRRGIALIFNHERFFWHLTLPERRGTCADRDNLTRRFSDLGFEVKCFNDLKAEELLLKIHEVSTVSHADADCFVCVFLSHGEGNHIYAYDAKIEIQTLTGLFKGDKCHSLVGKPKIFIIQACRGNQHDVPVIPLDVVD
# Target sequence (P55212 194-293 limits assumed): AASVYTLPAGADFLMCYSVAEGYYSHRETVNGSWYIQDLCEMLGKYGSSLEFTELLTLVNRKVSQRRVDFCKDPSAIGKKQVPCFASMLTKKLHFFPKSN
# * marks the source's active call; other numbers are inactive results; ? = inconclusive; nt = no result given. Rows were chosen to be rich in hits. Some 2% of all compounds tested hit in one or more screens of this group.
SMILES,CaV13 FRET inh,XiGFP reactiv,FN deposit inh,DENV2 CPE rescue,CASP6 VEID inh
Cc1ccc2c(c1)c1c(n2CC(O)CNC2CCCC2)CCCC1 (stereo not drawn),-2,0,-7,27*,-1
NC(=O)c1cc2cc(Cl)ccc2oc1=O,-4,nt,-1,nt,nt
COc1ccc2c3c([nH]c2c1)[C@@H](CO)N(C(=O)CN1CCOCC1)CC31CN(C(=O)NC(C)C)C1,nt,0,nt,-2,nt
CO[C@H]1CN(C)C(=O)c2ccc(NC(C)=O)cc2OC[C@H](C)N(C(=O)c2ccncc2)C[C@@H]1C,nt,0,-2,-11,nt
CCOC(=O)C1=C(N)n2c(s/c(=C\c3ccncc3)c2=O)=C(C(=O)OCC)C1c1ccncc1 (stereo not drawn),-4,0,2,-3,nt
CO[C@@H]1CN(C)C(=O)c2cc(NC(=O)C3CC3)ccc2OC[C@@H](C)N(Cc2cccc(F)c2)C[C@H]1C,nt,0,-10,-2,-3
CSc1ccccc1NC(=O)COC(=O)/C=C/c1ccco1,nt,nt,nt,nt,41*
O=C(O)CN1C(=O)/C(=C\c2ccccc2OCc2ccc(Cl)cc2Cl)SC1=S,-4,0,-4,3,52*
C[C@@H]1CCCCO[C@H](CN(C)C(=O)Cc2ccccc2)[C@@H](C)CN([C@H](C)CO)C(=O)c2cc(NS(=O)(=O)c3ccc(Cl)cc3)ccc2O1,nt,0,3,54*,-5
COc1cc(CNCCNCC(C)O)ccc1OCc1ccc(Cl)nc1 (stereo not drawn),-2,0,1,5,-16
COc1cccc(OCc2cc(C(=O)N(C)CCC3CCCCO3)no2)c1 (stereo not drawn),-12,0,-9,39*,0
O=C(O)CN1C(=O)/C(=C\c2cc(Br)ccc2OCc2ccc([N+](=O)[O-])cc2)SC1=S,-5,0,-7,4,55*
C[C@H](O)C#Cc1cnc2c(c1)C(=O)N([C@H](C)CO)C[C@@H](C)[C@@H](CN(C)C(=O)CN1CCOCC1)O2,nt,0,nt,?,-5
C[C@H](NC(=O)N(C)C[C@H]1OCc2ccccc2-c2c(n(C)c3ccccc23)C(=O)N([C@H](C)CO)C[C@H]1C)c1ccccc1,nt,0,4,32*,3
CCCN(C)C[C@H]1OCCCC[C@@H](C)Oc2ccc(NS(=O)(=O)c3ccc(OC)cc3)cc2C(=O)N([C@H](C)CO)C[C@@H]1C,nt,0,nt,55*,1
Cc1oc2ccc(O)cc2c1C(=O)c1ccc(Cl)cc1,-5,nt,-3,nt,nt
COc1ccc(S(=O)(=O)N(C)C[C@@H]2Oc3ccc(NS(=O)(=O)c4c(C)noc4C)cc3C(=O)N([C@H](C)CO)C[C@@H]2C)cc1,nt,-1,-7,10,2
C[C@H](CO)N1C[C@H](C)[C@H](CN(C)S(C)(=O)=O)Oc2ccc(NC(=O)Cc3ccccc3)cc2CC1=O,nt,0,nt,-8,0
C[C@@H]1CN([C@@H](C)CO)C(=O)c2cccc(NS(=O)(=O)c3ccc(F)cc3)c2O[C@@H]1CN(C)C(=O)Nc1ccc2c(c1)OCO2,nt,0,nt,-7,3
Cc1noc(C)c1NC(=O)N[C@@H]1CC[C@H](CC(=O)NCc2ccc(Cl)c(Cl)c2)O[C@@H]1CO,nt,0,4,1,0
CO[C@H]1O[C@H](CO)[C@@H](OC(=O)Nc2ccccc2)[C@H](OC(=O)Nc2ccc3c(c2)OCO3)[C@@H]1OC(=O)Nc1ccc2c(c1)OCO2,nt,nt,nt,-1,3
CC(=O)Nc1ccc2c(c1)C(=O)N(C)[C@H]1CC[C@H](CC(=O)Nc3ccc(C)cc3)O[C@@H]1CO2,nt,0,9,-3,nt
COc1ccc(S(=O)(=O)N(C)C[C@@H]2Oc3ccc(NS(C)(=O)=O)cc3CC(=O)N([C@@H](C)CO)C[C@H]2C)cc1,nt,-1,nt,48*,6
O=C(CCSc1nnc(-c2ccccc2)o1)N1CCOCC1,-5,0,-3,27*,2
CCN(Cc1ccncc1)C(=O)c1ccc2c(c1)S(=O)(=O)c1ccccc1C2=O,2,0,39*,nt,-1
SMILES,CaV13 FRET inh,XiGFP reactiv,FN deposit inh,DENV2 CPE rescue,CASP6 VEID inh
CC(C)C#Cc1cnc2c(c1)C(=O)N([C@@H](C)CO)C[C@@H](C)[C@H](CN(C)C(=O)Nc1ccc(F)cc1)O2,nt,-1,-5,-6,3
O=C1NC2=C(C(=O)CCC2)C(c2cccc([N+](=O)[O-])c2)N1 (stereo not drawn),-11,0,7,10,38*
CCC(=O)Nc1ccc2c(c1)OC[C@H](C)N(C(=O)c1ccccn1)C[C@H](C)[C@H](OC)CN(C)C2=O,nt,0,4,34*,8
C[C@@H]1CN([C@H](C)CO)C(=O)c2cc(NC(=O)C3CC3)ccc2O[C@H]1CN(C)S(=O)(=O)c1cccs1,nt,1,nt,7,1
Cc1noc(C)c1S(=O)(=O)N(C)C[C@@H]1OCCCC[C@H](C)Oc2ccc(NC(=O)CCCN(C)C)cc2C(=O)N([C@H](C)CO)C[C@H]1C,nt,0,nt,-8,1
O=C(Nc1ccccc1N1CCOCC1)C1=NN(c2ccccc2)C(=O)CC1,-7,0,nt,69*,0
CCCNC(=O)N1[C@@H]2CNC[C@H]1C2c1ccc(-c2ccc(C)cc2)cc1 (stereo partly drawn),nt,0,0,38*,nt
CN1C(=O)c2cc(NC(=O)NC3CCCC3)ccc2OC[C@H]2O[C@@H](CC(=O)NC3CCC3)CC[C@H]21,nt,0,-5,nt,nt
Nc1ccc(N2CCOCC2)c2nonc12,-7,0,nt,3,83*
CC1CCN(S(=O)(=O)N2CCC(C(=O)NC3CCCC3)CC2)CC1,76*,0,14,-4,nt
CS(=O)(=O)N1[C@@H]2CN(CC(F)(F)F)C[C@H]1C2c1ccc(Br)cc1 (stereo partly drawn),nt,0,2,nt,nt
Cc1ccccc1NC(=S)N1CCC(C(=O)c2ccc(F)cc2)CC1,-7,nt,nt,2,-1
O=C(O)c1ccccc1O,-6,0,-3,-3,nt
CCC(=O)N(C)C[C@H]1Oc2ncc(/C=C/c3ccccc3)cc2C(=O)N([C@@H](C)CO)C[C@@H]1C,nt,0,7,42*,0
COc1ccc2c3c(n(C)c2c1)[C@H](CO)N(C(=O)C1CC1)CC31CCN(C(=O)CN(C)C)CC1,nt,0,-2,11,-1
CNC[C@@H]1Oc2ccc(NC(=O)Nc3ccc(C(F)(F)F)cc3)cc2CC(=O)N([C@H](C)CO)C[C@H]1C,nt,0,-7,3,1
CN(CC(=O)Nc1cccc(F)c1)C(=O)c1ccccc1CCc1ccccc1,-5,0,4,69*,-3
CN(C)c1ccc(-c2[nH][nH]c(=O)c2NC(=O)c2ccc3ccccc3n2)cc1,-6,0,8,10,9
CCCN(C)C[C@H]1OCCCC[C@@H](C)Oc2ccc(NS(=O)(=O)c3ccc(OC)cc3)cc2C(=O)N([C@H](C)CO)C[C@H]1C,nt,0,nt,-8,-2
